{"source": "paper PMC8102310", "about": "(Cancer discovery, 2021)", "key": {"[1]": {"tested_on": "androgen-dependent and castration resistant prostate cancer cell lines", "settings": "ref [35], [54]; cited from earlier work"}, "22Rv1 mouse xenografts": {"tested_on": "22Rv1 mouse xenografts", "experiment": "22Rv1 mouse xenograft", "assay_type": "in vivo"}, "LNCaP95": {"tested_on": "LNCaP95", "experiment": "Cell proliferation", "assay_type": "cell-based", "settings": "LNCaP-95, read-out: growth inhibition IC50"}, "C4–2 cells": {"tested_on": "C4–2 cells", "experiment": "Chromatin immunoprecipitation of CBP, p300 and AR-FL at AR binding sites", "assay_type": "cell-based", "settings": "500nM, 10nM dihydrotestosterone"}, "[2]": {"tested_on": "AR negative, hormone independent, cell lines", "experiment": "Cell proliferation", "assay_type": "cell-based", "settings": "read-out: growth inhibition IC50"}, "LNCaP-Bic mouse": {"tested_on": "LNCaP-Bic mouse", "experiment": "LNCaP-Bic mouse xenograft", "assay_type": "in vivo"}, "LNCaP95 cells": {"tested_on": "LNCaP95 cells", "experiment": "AR and C-MYC signaling", "assay_type": "cell-based"}, "BRD4 bromodomain": {"target": "BRD4 bromodomain (Homo sapiens, UniProt O60885)", "assay_type": "cell-based"}, "[3]": {"tested_on": "44 receptors, enzymes and ion channels", "experiment": "Safety screen of 44 receptors, enzymes and ion channels", "assay_type": "biochemical", "settings": "at 10 μM"}, "97 kinases": {"tested_on": "97 kinases", "experiment": "Screen of 97 kinases", "assay_type": "biochemical", "settings": "at 10 μM"}, "22Rv1 cells [4]": {"tested_on": "22Rv1 cells", "experiment": "AR and C-MYC signaling", "assay_type": "cell-based"}, "VCaP": {"tested_on": "VCaP", "experiment": "Cell proliferation", "assay_type": "cell-based", "settings": "Homo sapiens, read-out: growth inhibition IC50"}, "patients with mCRPC": {"tested_on": "patients with mCRPC", "experiment": "First in human phase I trial", "assay_type": "in vivo"}, "22Rv1": {"tested_on": "22Rv1", "experiment": "Cell proliferation", "assay_type": "cell-based"}, "[5]": {"tested_on": "JQ1 resistant 22Rv1 cells", "experiment": "Cell proliferation in JQ1 resistant cells", "assay_type": "cell-based", "settings": "for resistance, resistant vs parental: JQ1 resistant 22Rv1 cells", "outline": "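For resistance, 22Rv1 cells were cultured for 6 months in escalating BET inhibitor (30 nM up to 500 nM) or in 0.1% DMSO vehicle. Dose was raised only when morphology, viability and growth were good and after at least two passages at the prior dose. Parental (vehicle-cultured) and resistant cells were then compared for proliferation IC50.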"}, "CP50c PDX": {"tested_on": "CP50c PDX", "experiment": "CP50c patient-derived xenograft", "assay_type": "in vivo, mouse", "outline": "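CP50c PDX was passaged twice in castrated mice, then fragments were grafted subcutaneously into castrated male NSG mice. Oral gavage dosing began at about 300–400 mm³, once daily, with 5% DMSO:95% methylcellulose (0.5% w/v) as vehicle or formulation. Volumes were taken every 2–3 days and grouped by 5-day intervals, n=6 per group. Growth was normalized to start, and time to 300% of starting volume served as the surrogate survival endpoint.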"}, "BRD2, 3, 4, 9 and WDR9": {"tested_on": "BRD2, 3, 4, 9 and WDR9", "experiment": "Bromoscan assay of 32 bromodomains", "settings": "at 1 μM; minimal binding"}, "22Rv1 cells [6]": {"tested_on": "22Rv1 cells", "experiment": "Chromatin immunoprecipitation of CBP, p300 and AR-FL at AR binding sites", "assay_type": "cell-based", "settings": "500nM, 10nM dihydrotestosterone"}}, "note": "pIC50: −log10 of the molar value. Read-outs that look alike come from different tables or passages of the source.", "data": [{"molecule": "CNC(=O)Nc1ccc2c(c1)CC[C@@]21OC(=O)N(CC(=O)N(Cc2ccc(F)cc2)[C@@H](C)C(F)(F)F)C1=O", "note": "[A-485]", "values": [{"measurement": "cell death", "setting": "[1]", "result": "induce cell death"}]}, {"molecule": "CC1=NN(c2ccc(C(=O)O)cc2)C(=O)/C1=C\\c1ccc(-c2cc(C)c(C)cc2[N+](=O)[O-])o1", "note": "[C646]", "values": [{"measurement": "cell death", "setting": "[1]", "result": "induce cell death"}]}, {"molecule": "CO[C@H]1CC[C@H](n2c([C@@H]3CCCC(=O)N3c3ccc(F)c(F)c3)nc3cc(-c4c(C)noc4C)ccc32)CC1", "note": "[CCS1477]", "values": [{"measurement": "most effective tolerated dose", "setting": "22Rv1 mouse xenografts; 22Rv1 xenograft", "result": 20, "unit": "mg/kg"}, {"measurement": "concentration of CCS1477 in plasma and tumor", "setting": "22Rv1 mouse xenografts; 24-hours after the last dose", "result": "undetectable"}, {"measurement": "AR-FL, AR-V7 and C-MYC protein expression in tumors", "setting": "22Rv1 mouse xenografts; after 7-days of treatment, all doses tested", "result": "reduced"}, {"measurement": "plasma KLK3 concentrations", "setting": "22Rv1 mouse xenografts; all doses", "result": "decrease"}, {"measurement": "levels of CCS1477 in plasma or tumor", "setting": "22Rv1 mouse xenografts; day 52", "result": "no detectable levels"}, {"measurement": "tolerability", "setting": "22Rv1 mouse xenografts; mouse, in vivo", "result": "well tolerated with no change in body weight or condition of the animals"}, {"measurement": "tumor growth", "setting": "22Rv1 mouse xenografts; oral, 10mg/kg QD, 20 mg/kg QD, 30 mg/kg QOD, vs vehicle", "result": "significantly (p=<0.001) impacted tumor growth"}, {"measurement": "tumor growth inhibition after treatment stopped at 28-days", "setting": "22Rv1 mouse xenografts; treatment stopped after 28-days", "result": "sustained until day 52"}, {"measurement": "pIC50", "setting": "LNCaP95", "result": "> 7.00"}, {"measurement": "recruitment of CBP, p300 and AR-FL to AR binding sites", "setting": "C4–2 cells", "result": "reduced the recruitment of CBP, p300 and AR-FL"}, {"measurement": "pIC50", "setting": "[2]", "result": "< 6.00"}, {"measurement": "tumor growth compared to enzalutamide", "setting": "LNCaP-Bic mouse", "result": "significantly (p=<0.001) reduced tumor growth"}, {"measurement": "expression of AR regulated genes (KLK2, KLK3 and TMPRSS2)", "setting": "LNCaP95 cells; 48-hours", "result": "reduced"}, {"measurement": "C-MYC protein expression", "setting": "LNCaP95 cells; LNCaP95", "result": "reduced"}, {"measurement": "pIC50", "setting": "BRD4 bromodomain", "result": 5.97}, {"measurement": "biochemical inhibitory activity in safety screen", "setting": "[3]", "result": "no biochemical inhibitory activity"}, {"measurement": "biochemical inhibitory activity", "setting": "97 kinases", "result": "no biochemical inhibitory activity"}, {"measurement": "C-MYC protein expression", "setting": "22Rv1 cells [4]; 22Rv1", "result": "reduced"}, {"measurement": "expression of AR regulated genes (KLK2, KLK3 and TMPRSS2)", "setting": "22Rv1 cells [4]; 48-hours", "result": "reduced"}, {"measurement": "pIC50", "setting": "VCaP", "result": "> 7.00"}, {"measurement": "plasma KLK3", "setting": "patients with mCRPC; Patient 1, 50 mg BD 3-days-on-and-4 days-off", "result": "initial fall in plasma KLK3 which then stabilized"}, {"measurement": "biopsy protein expression post-dose vs pre-dose (IHC)", "setting": "patients with mCRPC; Patient 1, 50 mg BD, 4-hours post dose", "result": "reduction in AR-V7 and C-MYC protein expression"}, {"measurement": "biopsy protein expression post-dose vs pre-dose (IHC)", "setting": "patients with mCRPC; Patient 2, 25 mg BD, 3-hours post dose", "result": "reduction in C-MYC and Ki67 protein expression"}, {"measurement": "pIC50", "setting": "22Rv1; Homo sapiens, 22Rv1, read-out: growth inhibition IC50, 22Rv1", "result": "> 7.00"}, {"measurement": "pIC50", "setting": "22Rv1; read-out: growth inhibition IC50, 22Rv1", "result": 7.02}, {"measurement": "sensitivity of JQ1 resistant 22Rv1 cells to treatment", "setting": "[5]; compared with parental", "result": "more sensitive"}, {"measurement": "median time to 300% growth", "setting": "CP50c PDX; 20 mg/kg once-daily, vehicle 38", "result": 56, "unit": "days"}, {"measurement": "survival (time to 300% growth)", "setting": "CP50c PDX; oral 20 mg/kg QD vs vehicle", "result": "significantly (p=<0.001) prolonged survival"}, {"measurement": "tumor growth", "setting": "CP50c PDX; oral 20 mg/kg QD vs vehicle", "result": "significantly (p=0.02) reduced tumor growth"}, {"measurement": "binding, % of control", "setting": "BRD2, 3, 4, 9 and WDR9", "result": "14–33 % of control"}, {"measurement": "recruitment of CBP, p300 and AR-FL to AR binding sites", "setting": "22Rv1 cells [6]", "result": "reduced the recruitment of CBP, p300 and AR-FL"}]}, {"molecule": "Cc1sc2c(c1C)C(c1ccc(Cl)cc1)=N[C@@H](CC(=O)OC(C)(C)C)c1nnc(C)n1-2", "note": "[JQ1]", "values": [{"measurement": "pIC50", "setting": "22Rv1; read-out: IC50 in parental 22Rv1 cells, parental cells, vehicle cultured", "result": 7.22}, {"measurement": "resistance, resistant vs parental", "setting": "[5]", "result": "> 100", "unit": "fold"}, {"measurement": "pIC50", "setting": "[5]; read-out: IC50 in JQ1 resistant 22Rv1 cells, resistant cells", "result": 5.14}]}, {"molecule": "Cc1sc2c(c1C)C(c1ccc(Cl)cc1)=N[C@@H](CC(=O)Nc1ccc(O)cc1)c1nnc(C)n1-2", "note": "[OTX-015]", "values": [{"measurement": "resistance, resistant vs parental", "setting": "[5]", "result": "> 100", "unit": "fold"}]}, {"molecule": "I-BET151", "values": [{"measurement": "resistance, resistant vs parental", "setting": "[5]", "result": "> 100", "unit": "fold"}]}]}
